pEC50: −log10 of the molar value. Read-outs that look alike come from different tables or passages of the source. One block for each compound: values may come before it.
Tests used:
patients with AOGCT = conditions: case report, one patient with AOGCT, cited from earlier work
AOGCT KGN cells = conditions: read-out: EC50, inhibition of proliferation; KGN cells in vitro; cited from earlier work
[1] = Plasma pharmacokinetics of paclitaxel and metabolites; assay type: in vivo, human
OATP1B2 = conditions: via inhibition of OATP1B2 in dorsal root ganglia cells; cited from earlier work
[2] = cited from earlier work
[3] = Plasma pharmacokinetics of nilotinib in the combination; assay type: in vivo; conditions: human, oral, Mean nilotinib AUC(0–24hours)
CYP2C8 = conditions: cited from earlier work
[4] = system: serine 10-phosphorylated histone H3 (pHH3); experiment: pHH3 quantitative immunofluorescence; assay type: in vivo, human; conditions: C1D2 biopsies (after paclitaxel alone) relative to baseline, P = 0.0031
In short: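 Adult patients with solid tumours received IV test taxane on days 1, 8 and 15 of 28-day cycles, with oral kinase inhibitor started C1D3 during dose expansion. 18-gauge core biopsies were taken at baseline, C1D2 and C1D28, snap-frozen, thawed in neutral buffered formalin, paraffin-embedded and cut at 5 micron for quantitative IFA. Per-patient means were compared by unpaired t test assuming unequal variances.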

E-cadherin, vimentin = experiment: EMT immunofluorescence assay in tumor biopsies, log10; assay type: in vivo, human; conditions: single-agent paclitaxel, C1D2 biopsies
[5] = system: patients with relapsed ovarian sex cord–stromal tumors; conditions: weekly paclitaxel monotherapy, phase 2 arm, 32 patients (84% AOGCT); cited from earlier work

Structure (SMILES): Cc1ccc(NC(=O)c2ccc(CN3CCN(C)CC3)cc2)cc1Nc1nccc(-c2cccnc2)n1 [Imatinib]
- Duration of stable disease (patients with AOGCT; ref 36): over 16 months
- Duration of stable disease (patients with AOGCT; ref 37): 12 months

- AUC(0-t) ([3]; day 8, DL2 (300 mg nilotinib twice daily, 80 mg/m^2 paclitaxel)): 51.2 µM·h
- AUC(0-t) ([3]; day 8, DL3 (400 mg nilotinib twice daily, 80 mg/m^2 paclitaxel)): 90.4 µM·h
Structure (SMILES): Cc1cn(-c2cc(NC(=O)c3ccc(C)c(Nc4nccc(-c5cccnc5)n4)c3)cc(C(F)(F)F)c2)cn1 [nilotinib]
- pEC50 (AOGCT KGN cells): 4.88
- Effect of nilotinib coadministration on plasma paclitaxel exposures ([1]; day 8 vs day 1, DL2 vs DL3): does not modulate plasma paclitaxel exposures
- Effect on paclitaxel-induced peripheral neuropathy (OATP1B2): attenuates paclitaxel-induced peripheral neuropathy
- Published mean AUC(0–24hours) ([2]; nilotinib monotherapy): 3,848 ± 1,116 μmol/L × minutes
- Cmax ([2]; read-out: Clinical Cmax, 300 mg twice-daily dosing): ~2000 nM
- Effect on CYP2C8-mediated 6α-hydroxypaclitaxel formation (CYP2C8): inhibits

Structure (SMILES): CC(=O)O[C@H]1C(=O)[C@@]2(C)[C@H]([C@H](OC(=O)c3ccccc3)[C@]3(O)C[C@H](OC(=O)[C@H](O)[C@@H](NC(=O)c4ccccc4)c4ccccc4)C(C)=C1C3(C)C)[C@]1(OC(C)=O)CO[C@@H]1C[C@@H]2O [paclitaxel]
- Change in mitotic arrest marker pHH3 [4]: significant increase
- Dose proportionality of plasma concentrations ([1]; across the two doses tested (60 and 80 mg/m^2)): dose-proportional
- Change in tumor EMT phenotype (E-cadherin, vimentin): no obvious biologically relevant changes in EMT phenotype
- Progression-free survival [5]: 14.7 months

Reference: PMC12130796 (Clinical Cancer Research, 2025)
